The Kd is the free concentration of one partner at which half of the binding sites on the other are occupied at equilibrium, for simple one-to-one binding. High values mean a looser complex, low ones a tighter complex.

SMILES strings stand for the structures. Activity calls are given as the source filed them. The rule behind the calls is not given here.

The record followed here is ChEMBL document CHEMBL4266033, “Neolymphostin A Is a Covalent Phosphoinositide 3-Kinase (PI3K)/Mammalian Target of Rapamycin (mTOR) Dual Inhibitor That Employs an Unusual Electrophilic Vinylogous Ester” (J Med Chem, 2018).

The target in test [1] is Epidermal growth factor receptor (Homo sapiens) (UniProt P00533). Kind of test: Inhibition of EGFR in human HeLa cells assessed as reduction in EGF-stimulated ERK1/2 phosphorylation at T202/Y204 at 0.3 to 100 nM preincubated for 10 mins followed by EGF stimulation measured after 5 mins by Western blot analysis. The format is cell-based. In short, it runs like this:
(§1)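 HeLa cells were serum-starved overnight, pretreated with compound for 10 min, then stimulated with 10 ng mL-1 EGF for 5 min. Lysis was in boiling SDS sample buffer, with protein quantified at 660 nm. Equal protein was resolved by SDS-PAGE and Western blotted for pEGFR Tyr1068, pAKT Ser473/Thr308, and pERK1/2 Thr202/Tyr204 with total proteins and GAPDH, detected by ECL.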
A general note: In western blotting, separated proteins are transferred to a membrane and probed.

Test [2] deals with Aurora kinase B (Homo sapiens) (UniProt Q96GD4). In words: Binding affinity to human AURKB at 1 uM after 1 hr by KINOMEscan assay. The essentials:
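KINOMEscan competition binding profiling across 97 kinases. Affinity expressed as percent of control.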

Test [3] deals with PI3-kinase p110-alpha/p85-alpha (Homo sapiens) (UniProt P27986+P42336). In words: Binding affinity to PI3Kalpha/p85alpha (unknown origin) assessed as covalent modification at Lys802 residue at 4 uM after 2 mins by tandem MS/MS method. The format is protein-complex assay. The essentials: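 Recombinant PI3Kα (p110α/p85α) at 2 μM mixed with 4 μM inhibitor in 10 mM HEPES pH 7.5, 100 mM NaCl, 5% DMSO. Timepoints quenched by unfolding in ice-cold 2 M guanidine-HCl/3% formic acid, snap-frozen in liquid N2, stored at −80 °C. Analysed by LC-MS/MS; mass shift of the modified peptide read out.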

The target of test [4] is T1, Phosphatidylinositol 4,5-bisphosphate 3-kinase catalytic subunit alpha isoform (Homo sapiens, UniProt P42336). In words: Binding affinity to human PI3Kalpha equilibrate for 6 hrs by scan-kinetic platform assay. The essentials:
(§2)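 scanKINETIC format on PI3Kα and PI3Kγ. […] Arm C: equilibrated 1 h. Arm B: equilibrated 1 h, diluted 30-fold, then re-equilibrated. Arm D: diluted immediately, then equilibrated. Kd compared with and without the dilution step to judge reversibility.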

The target of test [5] is Epidermal growth factor receptor (Homo sapiens) (UniProt P00533). Kind of test: Inhibition of EGFR in human HeLa cells assessed as reduction in EGF-stimulated EGFR phosphorylation at 0.3 to 100 nM preincubated for 10 mins followed by EGF stimulation measured after 5 mins by Western blot analysis. The format is cell-based. In short, it runs like this: as §1
Chain of Epidermal growth factor receptor (Homo sapiens) (P00533 whole entry, canonical isoform): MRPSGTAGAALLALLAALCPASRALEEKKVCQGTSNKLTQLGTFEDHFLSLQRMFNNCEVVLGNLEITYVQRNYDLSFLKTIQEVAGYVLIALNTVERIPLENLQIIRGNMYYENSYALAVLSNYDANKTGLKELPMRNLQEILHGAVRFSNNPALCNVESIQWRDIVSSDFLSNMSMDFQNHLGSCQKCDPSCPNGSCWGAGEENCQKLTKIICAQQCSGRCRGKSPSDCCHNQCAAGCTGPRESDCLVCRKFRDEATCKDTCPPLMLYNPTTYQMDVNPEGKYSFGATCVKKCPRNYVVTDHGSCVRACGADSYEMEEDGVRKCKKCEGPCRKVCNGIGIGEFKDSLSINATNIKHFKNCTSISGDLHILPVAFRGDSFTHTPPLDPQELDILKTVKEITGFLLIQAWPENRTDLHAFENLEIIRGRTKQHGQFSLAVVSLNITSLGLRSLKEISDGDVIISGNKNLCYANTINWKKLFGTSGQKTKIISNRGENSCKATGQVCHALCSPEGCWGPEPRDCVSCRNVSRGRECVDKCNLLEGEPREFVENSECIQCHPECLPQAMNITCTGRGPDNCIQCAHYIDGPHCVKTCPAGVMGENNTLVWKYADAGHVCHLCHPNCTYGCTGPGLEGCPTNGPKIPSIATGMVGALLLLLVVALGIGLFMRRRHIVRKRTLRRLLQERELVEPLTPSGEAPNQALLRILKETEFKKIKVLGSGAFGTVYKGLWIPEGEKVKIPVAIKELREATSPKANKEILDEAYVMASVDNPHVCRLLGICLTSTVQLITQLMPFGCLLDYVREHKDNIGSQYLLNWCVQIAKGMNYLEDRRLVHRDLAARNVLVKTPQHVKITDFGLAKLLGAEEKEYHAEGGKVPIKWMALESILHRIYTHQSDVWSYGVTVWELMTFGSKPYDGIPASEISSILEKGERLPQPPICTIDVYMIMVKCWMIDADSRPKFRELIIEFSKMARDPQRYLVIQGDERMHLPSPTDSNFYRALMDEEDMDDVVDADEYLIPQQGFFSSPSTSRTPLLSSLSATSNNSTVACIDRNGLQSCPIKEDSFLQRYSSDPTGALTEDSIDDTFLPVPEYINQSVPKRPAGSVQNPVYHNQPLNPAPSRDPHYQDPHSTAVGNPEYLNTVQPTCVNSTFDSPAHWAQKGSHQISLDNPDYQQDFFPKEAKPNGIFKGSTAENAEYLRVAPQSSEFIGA
In test [6] the target is T1, Phosphatidylinositol 4,5-bisphosphate 3-kinase catalytic subunit alpha isoform. Kind of test: Binding affinity to human PI3Kalpha equilibrate for 1 hr followed by 30 fold dilution and re-equilibrate for 5 hrs by scan-kinetic platform assay. In short, it runs like this:
as §2

The target of test [7] is Serine/threonine-protein kinase mTOR (Homo sapiens, UniProt P42345). Kind of test: Binding affinity to human mTOR after 1 hr by KINOMEscan assay.
Test [8] concerns the target T2, Aurora kinase A (Homo sapiens) (UniProt O14965).
T2 sequence (whole entry): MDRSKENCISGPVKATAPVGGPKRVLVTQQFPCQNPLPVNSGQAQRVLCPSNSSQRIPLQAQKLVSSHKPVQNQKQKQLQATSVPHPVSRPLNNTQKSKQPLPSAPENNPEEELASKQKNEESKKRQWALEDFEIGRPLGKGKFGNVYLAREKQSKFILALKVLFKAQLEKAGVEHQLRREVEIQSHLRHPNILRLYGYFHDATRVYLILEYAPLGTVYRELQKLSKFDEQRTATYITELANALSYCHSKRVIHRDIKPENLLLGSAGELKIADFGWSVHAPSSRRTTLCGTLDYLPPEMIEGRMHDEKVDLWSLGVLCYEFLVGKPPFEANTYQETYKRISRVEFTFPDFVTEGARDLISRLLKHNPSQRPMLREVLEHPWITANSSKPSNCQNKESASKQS
Kind of test: Binding affinity to human AURKA at 1 uM after 1 hr by KINOMEscan assay.

Test [9] deals with T3, Phosphatidylinositol 4,5-bisphosphate 3-kinase catalytic subunit delta isoform (Homo sapiens, UniProt O00329).
T3 sequence (O00329 whole entry): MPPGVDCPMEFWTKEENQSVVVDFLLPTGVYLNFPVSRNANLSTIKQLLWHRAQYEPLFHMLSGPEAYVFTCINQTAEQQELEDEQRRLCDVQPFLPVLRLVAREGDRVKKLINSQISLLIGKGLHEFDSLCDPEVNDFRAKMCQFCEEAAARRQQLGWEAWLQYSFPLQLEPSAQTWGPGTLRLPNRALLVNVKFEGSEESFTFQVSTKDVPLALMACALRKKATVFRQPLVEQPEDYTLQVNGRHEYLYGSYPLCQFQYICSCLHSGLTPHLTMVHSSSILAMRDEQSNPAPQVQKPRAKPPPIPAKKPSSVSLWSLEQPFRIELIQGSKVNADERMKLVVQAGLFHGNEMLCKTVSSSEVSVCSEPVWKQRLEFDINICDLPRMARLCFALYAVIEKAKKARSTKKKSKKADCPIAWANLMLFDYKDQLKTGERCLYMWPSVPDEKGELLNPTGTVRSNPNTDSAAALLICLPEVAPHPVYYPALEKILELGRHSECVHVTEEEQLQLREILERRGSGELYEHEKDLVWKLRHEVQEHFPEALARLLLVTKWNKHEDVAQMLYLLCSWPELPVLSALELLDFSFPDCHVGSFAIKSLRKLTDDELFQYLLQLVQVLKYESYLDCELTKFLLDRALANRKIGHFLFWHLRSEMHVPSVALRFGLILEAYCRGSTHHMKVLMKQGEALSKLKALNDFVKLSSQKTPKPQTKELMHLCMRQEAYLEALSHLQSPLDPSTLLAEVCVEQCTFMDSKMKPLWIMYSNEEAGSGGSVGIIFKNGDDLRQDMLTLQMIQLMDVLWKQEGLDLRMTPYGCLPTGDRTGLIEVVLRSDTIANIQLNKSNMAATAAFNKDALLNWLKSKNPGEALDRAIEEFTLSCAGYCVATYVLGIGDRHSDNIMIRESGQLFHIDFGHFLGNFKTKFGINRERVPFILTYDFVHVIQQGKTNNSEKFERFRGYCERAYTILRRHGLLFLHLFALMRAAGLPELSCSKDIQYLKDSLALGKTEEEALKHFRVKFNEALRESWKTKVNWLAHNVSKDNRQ
In words: Binding affinity to human PI3Kdelta after 1 hr by KINOMEscan assay.

T1 sequence (P42336 whole entry, canonical isoform): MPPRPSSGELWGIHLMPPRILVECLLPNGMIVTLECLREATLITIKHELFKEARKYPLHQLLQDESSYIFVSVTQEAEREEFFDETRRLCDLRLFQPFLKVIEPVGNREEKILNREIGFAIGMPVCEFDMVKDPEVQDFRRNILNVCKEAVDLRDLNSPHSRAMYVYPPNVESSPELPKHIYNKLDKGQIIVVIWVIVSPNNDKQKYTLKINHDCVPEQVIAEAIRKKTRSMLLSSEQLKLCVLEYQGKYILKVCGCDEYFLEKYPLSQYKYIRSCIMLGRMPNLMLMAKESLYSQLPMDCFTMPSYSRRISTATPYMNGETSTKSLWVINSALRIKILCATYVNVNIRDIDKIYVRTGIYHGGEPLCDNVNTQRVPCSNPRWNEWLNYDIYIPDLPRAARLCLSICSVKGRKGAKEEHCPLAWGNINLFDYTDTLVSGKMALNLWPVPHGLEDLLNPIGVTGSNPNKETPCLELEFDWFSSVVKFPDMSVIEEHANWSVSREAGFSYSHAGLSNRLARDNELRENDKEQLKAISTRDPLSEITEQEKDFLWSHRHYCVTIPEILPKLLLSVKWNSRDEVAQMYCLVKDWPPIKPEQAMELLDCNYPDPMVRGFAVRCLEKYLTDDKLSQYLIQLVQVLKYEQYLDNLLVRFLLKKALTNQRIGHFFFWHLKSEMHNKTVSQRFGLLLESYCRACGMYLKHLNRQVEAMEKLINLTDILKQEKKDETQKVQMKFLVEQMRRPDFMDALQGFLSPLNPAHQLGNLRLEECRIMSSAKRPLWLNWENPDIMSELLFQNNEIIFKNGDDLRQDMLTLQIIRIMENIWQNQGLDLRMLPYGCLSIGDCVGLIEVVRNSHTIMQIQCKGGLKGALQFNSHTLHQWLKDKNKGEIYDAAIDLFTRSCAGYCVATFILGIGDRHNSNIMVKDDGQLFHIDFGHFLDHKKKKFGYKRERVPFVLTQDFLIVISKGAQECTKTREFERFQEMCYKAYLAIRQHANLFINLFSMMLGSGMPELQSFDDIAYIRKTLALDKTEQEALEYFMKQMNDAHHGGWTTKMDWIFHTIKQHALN
Chain of Aurora kinase B (Homo sapiens) (Q96GD4 whole entry): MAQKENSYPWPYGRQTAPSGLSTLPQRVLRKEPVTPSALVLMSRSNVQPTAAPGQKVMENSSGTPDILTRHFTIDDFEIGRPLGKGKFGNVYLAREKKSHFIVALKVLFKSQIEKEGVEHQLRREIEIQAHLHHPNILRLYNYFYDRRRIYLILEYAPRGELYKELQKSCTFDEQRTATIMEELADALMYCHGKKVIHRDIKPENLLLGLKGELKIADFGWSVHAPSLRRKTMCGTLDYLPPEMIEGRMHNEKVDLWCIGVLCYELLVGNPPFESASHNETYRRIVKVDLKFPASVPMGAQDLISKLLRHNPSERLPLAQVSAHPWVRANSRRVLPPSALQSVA

In the case of `CO/C=C/C(=O)c1cc2c3c(c(N)cc(NC(=O)C(C)C)c3n1)N=C2`, the inhibition entry in [1] and in [5] was “inactive” each time. Also, the result in [2], in test [3] and in test [8] was Active. Also, the Kd is 0.43 to 0.45 nM in [4], 0.56 to 0.72 nM in [6], 10 nM in [7] and 4.9 nM in [9].
